Source: PubChem
Shown are actives, neighbours in structure and some others; about 1.3% of the full set was active somewhere.
HKDC1 inh: HKDC1 (human) hexokinase inhibition; 0.16% of 340,000 active; inhibition, % at 20 µM; recombinant HKDC1, G6PDH/diaphorase resazurin coupled fluorescence; Q2TB90;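 active = inhibition above about 35% when tested at 20 µM, limit read from the data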;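 note: plate controls were DMSO wells with enzyme for no effect and DMSO wells lacking enzyme for full effect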
Target sequence (Q2TB90 whole entry, looked up): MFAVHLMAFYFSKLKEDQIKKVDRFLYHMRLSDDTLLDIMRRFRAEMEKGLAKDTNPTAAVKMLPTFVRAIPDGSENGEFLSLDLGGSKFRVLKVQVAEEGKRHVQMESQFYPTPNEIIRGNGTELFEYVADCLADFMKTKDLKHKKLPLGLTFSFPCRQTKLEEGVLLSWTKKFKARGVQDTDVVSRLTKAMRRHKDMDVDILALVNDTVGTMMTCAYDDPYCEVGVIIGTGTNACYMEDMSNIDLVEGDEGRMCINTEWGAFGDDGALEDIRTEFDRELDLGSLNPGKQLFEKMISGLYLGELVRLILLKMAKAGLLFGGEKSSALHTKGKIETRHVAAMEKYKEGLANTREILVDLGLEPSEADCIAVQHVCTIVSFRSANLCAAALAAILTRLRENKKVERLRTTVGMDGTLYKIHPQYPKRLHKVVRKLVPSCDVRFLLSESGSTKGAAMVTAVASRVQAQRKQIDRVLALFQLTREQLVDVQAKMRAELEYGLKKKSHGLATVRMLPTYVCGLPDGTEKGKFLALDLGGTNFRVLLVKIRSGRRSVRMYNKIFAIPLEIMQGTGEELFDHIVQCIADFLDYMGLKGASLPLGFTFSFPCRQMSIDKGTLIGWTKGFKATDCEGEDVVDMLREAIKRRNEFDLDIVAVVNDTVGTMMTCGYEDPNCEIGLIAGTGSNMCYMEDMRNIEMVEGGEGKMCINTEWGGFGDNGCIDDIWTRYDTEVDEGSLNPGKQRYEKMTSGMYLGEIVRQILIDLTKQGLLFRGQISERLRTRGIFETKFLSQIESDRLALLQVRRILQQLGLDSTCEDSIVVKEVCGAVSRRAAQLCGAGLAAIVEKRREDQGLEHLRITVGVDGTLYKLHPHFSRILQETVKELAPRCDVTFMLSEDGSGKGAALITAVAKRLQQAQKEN
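Assay system: recombinant HKDC1 hexokinase; detection: coupled resazurin fluorescence, excitation 525 nm, emission 613 nm; benchmarks: DMSO-plus-enzyme-mix negative control, buffer-substituted positive control; compound dosing: single 20 µM dose; schedule: 90 min at room temperature in dark; also added: glucose plus 1 mM ATP as hexokinase substrates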
PfG6PD inh: PfG6PD (Plasmodium falciparum) enzyme inhibition. PfGluPho enzyme, NADPH resazurin-diaphorase fluorescence. inhibition, % at 20 µM. 0.78% of 350,000 active. AID 504690;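 active = inhibition reaching at least a set limit at 20 µM in the primary screen, cut at about 59% in these data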;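 note: 0% = DMSO wells with substrate and 100% = DMSO wells lacking glucose-6-phosphate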
Diaph act CS: diaphorase activation or chemical reduction counter-screen; Diaphorase/resazurin coupled assay, resorufin fluorescence, 16 min; active compounds read high; 1 = vehicle wells, 0 = NADH-free wells; activation factor at 20 µM; 0.005% of 190,000 active; AID 1229;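 active = diaphorase activity raised at least twofold by the compound at 20 µM; inactive = activation factor below 2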
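Test system: Clostridium kluyveri diaphorase, purified enzyme. Buffer or medium: 50 mM HEPES pH 7.4 buffer plus MgCl2 and Tween 20. Also added: 0.114 mM NADH and 0.1 mM resazurin, final amounts. Dosing: compound 20 µM once, DMSO 1%. Schedule: 16 min enzyme reaction, ambient temperature. Detection: fluorescence of resorufin, 544 nm excitation, 590 nm emission.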
Diaph inh CS: diaphorase inhibition or chemical oxidation counter-screen; diaphorase resazurin-to-resorufin fluorescence, NADH, 16 min; bacterial (C. kluyveri) enzyme, not human; inhibition, % at 20 µM; AID 1217; 0.69% of 190,000 active;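 active = primary screen inhibition at 20 µM above a set limit, cut at about 50% in these data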;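 note: plate controls were DMSO with full reaction for no effect and wells lacking NADH for full effect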
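Test system: bacterial diaphorase enzyme (C. kluyveri); Quantity: 0.14 U/mL diaphorase, enzyme working solution; Times: reaction incubation of 16 min at room temperature; Measured by: fluorescence of resorufin formed from resazurin, Ex 544/Em 590 nm; Benchmarks: positive control minus NADH, DMSO neutral control.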
G6PDH CS: inhibits Leuconostoc G6PDH, flagging false hits in G6PDH-based assays | Purified L. mesenteroides G6PDH, diaphorase/resazurin coupled fluorescence, 45 min | inhibition, % at 5 µM | 0.12% of 200,000 active | AID 1020; in the data active = inhibition above about 50%
PfG6PD confirm: confirmation of Plasmodium falciparum G6PD inhibitors; shares compounds with PfG6PD inh; recombinant PfGluPho, NADPH-diaphorase-resazurin fluorescence; inhibition, % at 20 µM; 34% of 2,400 active; AID 504753;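 active = inhibition of at least 50% at 20 µM in any single replicate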;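 note: 0% = DMSO with substrate and 100% = DMSO lacking glucose-6-phosphate substrate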
Diaph ctr 10uM: counter-screen for P. falciparum G6PD inhibitors: diaphorase inhibitors, oxidizers; diaphorase-coupled resazurin reduction, fluorescence, NADPH 10 uM; shares compounds with PfG6PD inh; 39% of 820 active; AID 504862; inhibition, % at 20 µM;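 active = average inhibition reaching 50% or more with the compound at 20 µM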;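 note: resorufin red fluorescence formed as diaphorase reduces resazurin using NADPH; 0% = DMSO with enzyme and 100% = DMSO without enzyme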
Diaphorase 30uM: diaphorase inhibition or oxidation at 30 uM NADPH | shares compounds with PfG6PD inh | Diaphorase/resazurin coupled assay, resorufin fluorescence | inhibition, % at 20 µM | 29% of 820 active;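 active = inhibition averaging 50% or more, tested at 20 µM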;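 note: 0% = DMSO with enzyme and 100% = DMSO wells lacking diaphorase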
* hit, by the source's call; . = no result given.

SMILES	HKDC1 inh	PfG6PD inh	Diaph act CS	Diaph inh CS	G6PDH CS	PfG6PD confirm	others
Cc1cc(C(=O)Nc2nnc(C(F)(F)F)s2)cs1	0.3	118.7*	.	.	.	82.0*	Diaph ctr 10uM=77.3*;Diaphorase 30uM=72.0*
CCOc1cc(C2CC(=O)N3CN(C4CCCCC4)CSC3=C2C#N)ccc1O (centres undefined)	17.1	76.2*	0.4	57.9*	-26.0	44.3
O=S(=O)(c1cccs1)N1CN(Cc2ccccc2)c2nc3ccccc3nc21	3.1	39.9	0.7	30.7	-2.0	.
COc1ccc(C2CC(=O)N3CN(Cc4ccco4)CSC3=C2C#N)cc1 (centres undefined)	3.1	59.2*	0.6	41.4	29.9	7.0
CC(C)CC1NC(=S)N(C2CCCCC2)C1=O (centres undefined)	-5.2	-16.6	0.9	5.1	10.3	.
S=c1[nH]c(-c2ccc(Cl)cc2)cs1	5.5	62.4*	0.8	23.1	-9.0	2.6
CCOC(=O)C1=C(C)N(C)C(=O)NC1c1cc2c(cc1[N+](=O)[O-])OCO2 (centres undefined)	4.1	70.5*	0.3	66.7*	8.5	-20.3
Nc1cc(N)c(OCC(F)(F)F)cc1OCC(F)(F)F	21.1	99.1*	0.5	50.5*	51.0*	93.5*	Diaph ctr 10uM=33.6;Diaphorase 30uM=22.1
CCn1c([N+](=O)[O-])nc2c1c(=O)[nH]c(=O)n2C	2.0	66.7*	1	-4.3	15.4	51.9*	Diaph ctr 10uM=36.9;Diaphorase 30uM=32.3
Cc1ccsc1/C=N/NC(=O)c1cccc(S(=O)(=O)Nc2ccccc2Cl)c1	-7.7	64.3*	0.8	22.5	-8.6	60.4*	Diaph ctr 10uM=42.7;Diaphorase 30uM=47.0
O=C(O)/C=C/c1ccc([N+](=O)[O-])o1	17.1	-3.5	0.9	9.8	4.5	.
C/C(Cn1nnc([N+](=O)[O-])n1)=N\NC(=O)c1ccccc1	8.5	62.7*	0.8	19.1	6.3	60.4*	Diaph ctr 10uM=11.2;Diaphorase 30uM=13.9
COC(=O)c1sccc1S(=O)(=O)Nc1ccc(S(N)(=O)=O)cc1	-4.1	-8.2	.	.	.	.
COCCOC(=O)c1c(C)n(C)c2ccc(OC(=O)c3c(OC)cccc3OC)cc12	-0.8	59.5*	.	.	.	25.6
Cc1ccc(/C=C/C(=O)NC2CCCCCCC2)o1	2.6	80.7*	0.8	20.5	0.4	51.8*	Diaph ctr 10uM=3.1;Diaphorase 30uM=-2.5
CCCCCC(=O)NC(NC(=S)N1CCOCC1)C(Cl)(Cl)Cl (centres undefined)	-3.8	-6.0	1	0.2	13.6	.
CCOc1ccc(C(=O)CCC(=O)NCC(=O)Nc2c(C)cccc2C)cc1	-2.9	7.5	.	.	.	.
CCN(CC)CCNC(=O)CCCCn1c(=S)[nH]c2c([nH]c3ccc(OC)cc32)c1=O	-0.6	64.3*	0.6	37.0	2.0	47.2*	Diaph ctr 10uM=-3.3;Diaphorase 30uM=-7.7
CCCC(=O)Nc1nc(-c2ccccc2)ns1	-7.5	29.5	0.9	10.3	1.7	.
Cc1c(N)cc2c(c1N)C(C)(C)CC2(C)C	24.4	83.1*	.	.	.	45.7
O=C1C=CC(=O)N1c1ccc2c(c1)Cc1cc(F)ccc1-2	1.5	83.8*	.	.	.	44.8
Oc1ccc(Cl)c2cccnc12	-5.2	-10.6	.	.	.	.
COc1ccc(C)cc1NC(=O)c1nnn(Cc2cccc(F)c2)c1N	-3.4	7.7	0.7	26.1	-20.7	.
Cc1nn(-c2ccccc2)c(NC(=O)c2ccccc2)c1Br	2.1	-1.5	.	.	.	.
Nc1nc2ccccc2n1/N=C/c1ccc(-c2ccccc2)o1	3.6	79.8*	0.9	8.9	0.2	13.4
SMILES	HKDC1 inh	PfG6PD inh	Diaph act CS	Diaph inh CS	G6PDH CS	PfG6PD confirm	others
Oc1ccc(Cl)cc1/C=C/c1ccc2cccc(O)c2n1	-8.1	74.4*	0.8	24.9	11.0	-4.7
c1ccc(OCCSc2nnc3sc4ccccc4n23)cc1	11.2	105.0*	0.8	15.8	1.9	97.5*	Diaph ctr 10uM=88.2*;Diaphorase 30uM=73.8*
Cc1cccc(C(=O)N2CCC(N3CCC(C(=O)N4CCOCC4)CC3)CC2)c1	-7.2	-2.6	.	.	.	.
CCOc1ccc2c(c1)n([O-])c1c([n+]2=O)CCCC1	7.4	98.6*	0.6	41.8	9.1	3.9
CC(=O)Nc1ccc2c(c1)Cc1cc(N3C(=O)C=CC3=O)ccc1-2	-5.3	111.1*	.	.	.	100.0*	Diaph ctr 10uM=-14.2;Diaphorase 30uM=-15.0
C=Cn1c(C(=O)O)cc(CC)c1-c1ccccc1	1.9	6.0	0.9	5.3	-18.1	.
N#CCCN(C(=O)Nc1ccc(Cl)cc1)c1ccccc1	-5.2	12.3	1.1	-12.9	2.6	.
CC1=CC(C)(C)NC(=S)N1c1cc(C)cc(C)c1	4.4	62.6*	1	4.1	8.6	23.0
CC(Sc1ccc(S(=O)(=O)N2CCOCC2)cn1)C(=O)Nc1ccc(Cl)cc1Cl (centres undefined)	3.4	9.5	.	.	.	.
O=C1c2cccc([N+](=O)[O-])c2C(=O)N1CCO	1.0	-2.0	0.8	19.1	2.9	.
COc1ccc(NC(=O)c2ccc(-c3ccccc3Cl)o2)cc1	5.2	64.6*	1	4.4	11.8	12.7
CC(=O)Nc1nonc1NC(C)=O	-5.2	-12.3	0.7	25.9	-1.3	.
Cc1cc(C(=O)Nc2nnc(C(F)(F)F)s2)no1	-0.3	17.1	0.9	10.0	-17.2	.
O=C(c1cc2ccccc2oc1=O)N(Cc1cccs1)CC1CCCO1 (centres undefined)	-7.5	-12.6	1.1	-11.6	4.4	.
COc1ccc(NC(=O)CN2CCN(C(=S)NC3CCCC3)CC2)cc1	3.4	-0.4	.	.	.	.
CC(=O)C(Sc1nn(C)c(=S)s1)C(=O)Nc1ccccc1 (centres undefined)	4.8	61.0*	0.8	19.2	1.9	-32.1
Cc1nc(Nc2cnc(/C=C/c3cc(C(=O)Nc4cccc(C(F)(F)F)c4)ccc3C)cn2)cc(N2CCNCC2)n1	-8.8	62.3*	.	.	.	-12.3
Cc1ccc(SCCC(=O)N/N=C/c2cccnc2)cc1	9.2	74.1*	0.8	19.1	0.1	67.0*	Diaph ctr 10uM=79.9*;Diaphorase 30uM=65.7*
Cc1ccc(S(=O)(=O)Nc2ccc3c4c(cccc24)CC3)c(C)c1	-0.5	73.9*	.	.	.	26.2
O=C1CCN(c2ccccc2)N1	15.4	119.3*	.	.	.	108.8*	Diaph ctr 10uM=15.9;Diaphorase 30uM=7.8
Cc1nc(COC(=O)c2ccc(CO)cc2)cs1	-2.4	-6.2	0.9	13.1	8.0	.
Cc1ccc(C)c(CSC2=NCCN2S(=O)(=O)c2ccccc2)c1	3.6	61.9*	.	.	.	-3.2
O=C(Nc1ccc(F)cc1F)Nc1sccc1-c1nc2ccccc2s1	-1.0	80.6*	.	.	.	-0.1
CC(CC(=O)NC(C)c1ccc2c(c1)OCCO2)c1ccccc1 (centres undefined)	9.8	-6.7	1	4.8	-2.3	.
